F-actin modifier: alters cytoskeleton assembly in HUVEC cells. HUVEC TNFa F-actin phalloidin imaging, high content. inhibition, % at 2 µM. 91,000 compounds, 0.18% hits;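 active = inhibition above the batch mean plus 3 SD and confirmed as a hit by visual image inspection, cut at about 30% in these data, passing the limit was not always enough; inconclusive = above the inhibition threshold but rejected on visual inspection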
Lung fibro prol: blocks proliferation of human lung fibroblasts. LL 47 human lung fibroblast viability, ATP luminescence; active compounds read low. viability, % at 10 µM. 85,000 compounds, 1.1% hits;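 active = viability at or below 50% in the single dose screen; inactive = viability above 50%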;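 also: compound exposure lasted 72 h before the ATP readout; 100% = median luminescence of untreated cell-only wells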
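Benchmarks: Cell-only wells, no compound | Test system: LL 47 human lung fibroblasts, passage 12 or lower | Input: 1,150 cells/well | Measured by: CellTiter-Glo luminescence measuring cellular ATP | Medium: IMEM, 15% FBS supplement | Schedule: Overnight attachment after seeding, then 72 h compound exposure at 37 °C | Doses: Compound addition at 0.1% DMSO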
H69AR inhibit: growth inhibitors of human H69AR lung tumor cells; viability, % at 10 µM; H69AR lung tumor viability, ATP luminescence, 72 h; active compounds read low; 85,000 compounds, 6% hits; AID 598;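 active = viability at or below 40%; inactive = viability above 40%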;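 also: multidrug resistant small cell line overexpressing MRP-1 efflux transporter; 100% = mean luminescence of untreated control wells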
Jurkat tox 60K: reduces viability or proliferation of Jurkat cells; Jurkat E6.1 viability, ATP luminescence, 48 h; inhibition, % at 4 µM; 56,000 compounds, 1.2% hits;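 active = inhibition above the mean inhibition of all tested compounds plus 3 SD, cut at about 28% in these data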
HUVEC prolif 384: inhibitors of human endothelial cell proliferation; HUVEC proliferation, CellTiter-Glo luminescence, 72 h; active compounds read low; viability, % at 10 µM (by protocol); 86,000 compounds, 1.1% hits; AID 648;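 active = viability at or below 30%; inactive = viability above 30%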;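 also: 100% = median luminescence of DMSO-only cell control wells on each plate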
PTK2B oligo ant: antagonists of human Pyk2 oligomerization. Q14289. 99,000 compounds, 0.83% hits. Q293 cells, Pyk2 FERM NanoBiT luminescence; active compounds read low. z-score (the deposit names both 25 µM and 10 µM);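 active = Z-score of -3 or lower, scaled per plate to the spread of control and sample wells; inactive = z-score above -3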;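 also: negative z-score means lost luminescence so less FERM oligomerization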
Target sequence (Q14289 whole entry, looked up): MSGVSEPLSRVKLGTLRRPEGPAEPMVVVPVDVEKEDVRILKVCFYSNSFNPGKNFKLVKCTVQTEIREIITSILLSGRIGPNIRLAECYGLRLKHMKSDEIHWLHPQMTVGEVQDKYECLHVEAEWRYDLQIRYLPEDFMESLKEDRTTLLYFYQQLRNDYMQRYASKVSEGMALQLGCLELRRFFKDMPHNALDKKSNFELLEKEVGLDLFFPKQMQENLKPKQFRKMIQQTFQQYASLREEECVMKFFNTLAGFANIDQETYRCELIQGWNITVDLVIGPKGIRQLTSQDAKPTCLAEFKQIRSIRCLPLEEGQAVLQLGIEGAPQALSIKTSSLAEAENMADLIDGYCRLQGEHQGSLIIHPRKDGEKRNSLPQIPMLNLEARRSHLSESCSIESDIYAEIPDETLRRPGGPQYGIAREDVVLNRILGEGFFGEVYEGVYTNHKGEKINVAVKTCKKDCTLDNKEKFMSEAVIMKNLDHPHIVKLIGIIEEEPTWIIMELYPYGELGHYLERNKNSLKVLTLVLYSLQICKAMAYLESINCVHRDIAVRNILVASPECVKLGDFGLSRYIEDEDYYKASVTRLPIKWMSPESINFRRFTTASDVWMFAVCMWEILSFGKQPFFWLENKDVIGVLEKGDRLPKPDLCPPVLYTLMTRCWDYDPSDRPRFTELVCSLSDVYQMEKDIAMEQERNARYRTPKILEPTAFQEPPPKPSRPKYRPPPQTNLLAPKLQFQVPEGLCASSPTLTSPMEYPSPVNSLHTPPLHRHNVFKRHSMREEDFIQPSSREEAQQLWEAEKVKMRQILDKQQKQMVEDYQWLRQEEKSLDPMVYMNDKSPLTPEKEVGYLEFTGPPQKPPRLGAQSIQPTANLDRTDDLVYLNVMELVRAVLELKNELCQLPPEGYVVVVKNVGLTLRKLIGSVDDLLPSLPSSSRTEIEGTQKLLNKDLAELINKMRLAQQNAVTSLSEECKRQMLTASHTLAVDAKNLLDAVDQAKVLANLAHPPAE
* hit, by the source's call; ? = inconclusive; nt = no result given. An excerpt weighted towards active compounds, which were near 6% of everything screened.

SMILES	F-actin modifier	Lung fibro prol	H69AR inhibit	Jurkat tox 60K	HUVEC prolif 384	PTK2B oligo ant
COc1ccc2c(c1)C1(Nc3ccccc3-c3nc4ccccc4n31)C(=O)N2 (centres undefined)	-5	91	85	3	81	-2.1
O=C(NC1CC1)c1cccc(Nc2ccc(-c3ccc4c(c3)OCCO4)nn2)c1	-3	83	32*	9	73	-3.4*
C=C(C)COc1ccc(-c2nc(N)ncc2-c2ccc(OC)cc2)c(O)c1	-7	93	10*	1	99	nt
CC1CCc2c(sc3nc(C4CC4)nc(SCC(=O)NCc4ccco4)c23)C1 (centres undefined)	nt	104	71	2	93	nt
CCCCNC(=O)COC(=O)c1ccc(Cl)c(S(N)(=O)=O)c1	7	103	85	nt	97	-0.64
CCOC(=O)c1[nH]c(C)c(C(=O)Nc2ccc(C)c(Cl)c2)c1C	12	79	32*	6	62	-0.35
CCOC(=O)c1sc2nc(C(C)C)c3c(c2c1N)CC(C)(C)OC3	-11	48*	50	nt	64	-1.8
CC1CCCN(S(=O)(=O)c2ccc(S(=O)(=O)N3CCCN(Cc4ccccc4)C3)cc2)C1 (centres undefined)	nt	85	31*	-4	41	0.89
Oc1ccc2c(c1)oc1cc(O)ccc12	-2	76	5.2*	22	57	-0.58
COc1ccc(C2CC(c3ccc(Cl)cc3Cl)Nc3nc(N)nn32)cc1 (centres undefined)	2	91	98	-8	112	nt
CC1=NN(S(=O)(=O)c2ccc(F)cc2)C(=O)c2ccccc2O1	16	99	99	nt	91	-0.52
O=[N+]([O-])CC(=Nc1ccc(Cl)cc1)N/N=C\c1oc(O)c2ccccc12	4	96	104	nt	78	-1.4
O=C(CSc1nc2c(c(=O)n1-c1ccc(Cl)cc1)SCC2)Nc1nccs1	nt	88	20*	nt	78	-0.15
CCOc1ccc(-c2cc(CCCC(=O)Nc3cccc(OC)c3)no2)cc1	nt	55	23*	91*	68	nt
O=C(CN1CCN(S(=O)(=O)c2ccc(Br)cc2)CC1)Nc1ccc(F)cc1F	1	100	78	1	99	0.14
Cc1cccc(N2CCN(C(=O)c3ccncc3)CC2)c1C	-2	81	21*	60*	66	1.4
CCc1ccc(N(CC(=O)Nc2nc3ccc(C)cc3s2)S(=O)(=O)c2c(C)noc2C)cc1	-2	98	3.3*	nt	50	nt
COc1ccc(NC(=O)CN2CCN(S(=O)(=O)c3ccc(Cl)cc3)CC2)cc1Cl	-5	103	83	-5	84	-1
CS(=O)(=O)N(CC(=O)Nc1ccccc1C(=O)NCc1ccco1)c1ccc2c(c1)OCCO2	1	86	26*	nt	83	-0.8
O=C(CCS(=O)(=O)c1ccccc1)Nc1nc2c(s1)COc1ccccc1-2	46*	50*	2.0*	-6	58	nt
CC(C)c1nc(SCC(=O)NCc2ccc3c(c2)OCO3)c2c(=O)n(C)c(=O)n(C)c2n1	nt	87	75	-4	59	nt
O=C(COC(=O)Cc1ccc2c(c1)OCCO2)Nc1ccc(S(=O)(=O)N2CCCC2)cc1	-1	nt	nt	nt	nt	0.38
O=C(NC1C=CS(=O)(=O)C1)c1sc2ccccc2c1Cl (centres undefined)	-25	76	1.7*	22	73	-0.16
COC(=O)c1cscc1NC(C)=O	30*	nt	nt	nt	nt	3
O=C1C=C(c2ccccc2)C(=O)N1Nc1ccccc1	nt	67	1.3*	nt	73	0.97
SMILES	F-actin modifier	Lung fibro prol	H69AR inhibit	Jurkat tox 60K	HUVEC prolif 384	PTK2B oligo ant
Cc1ccc2[nH]c(=O)c(CN(Cc3ccco3)C(=O)c3ccncc3)cc2c1	nt	83	23*	40*	58	-0.2
O=C(CN1CCCCC1)N1CCCc2ccccc21	-12	nt	nt	nt	nt	1
COC(=O)c1ccc(Cl)c(NC(=O)NC2CCCCC2)c1	9	102	29*	-4	87	-1
O=C(O)C1C2C=CC3(CN(C/C=C/c4ccccc4)C(=O)C13)O2 (centres undefined)	-3	104	100	3	105	0.38
CC(C)c1cc(NC(=O)CSc2nnc(-c3ccccc3F)n2C)on1	nt	100	94	nt	103	0.61
CCOc1ccc2[nH]c(=O)c(CN(Cc3ccccc3OC)C(=O)c3ccccc3)cc2c1	-7	51	27*	nt	52	-2.1
CCOc1ccc2nc(NC(=O)CSc3nc4c(c(=O)n(C)c(=O)n4C)n3C(C)C)sc2c1	nt	100	30*	0	8.9*	-1.5
COc1ccc2c(c1)OCC1=C2CCC2(C)C(=O)CC=C12 (centres undefined)	-26	93	11*	4	77	nt
CCOC(=O)c1ccc(NC(=O)CCc2nc(-c3ccc(Cl)cc3)no2)cc1	-9	92	24*	6	57	-0.13
COc1ccc(-c2nc(C(N)=O)c3[nH]c(=O)n(-c4ccccc4OC)c3n2)c(OC)c1	14	90	31*	0	86	nt
COc1cc(C(=O)N2CCN(c3cc(Cl)ccc3Cl)CC2)cc(OC)c1OC	6	53	33*	61*	43	nt
Cc1cc(C)c(S(=O)(=O)N(C2=NCCS2)S(=O)(=O)c2c(C)cc(C)cc2C)c(C)c1	1	101	22*	nt	103	-1
Nc1cc2c(cc1C(=O)c1ccccc1)OCCO2	4	95	72	nt	88	-0.43
Cc1ccc(CNC(=O)CS(=O)(=O)CC(=O)O)cc1	12	97	94	nt	97	0.38
O=C(NCc1ccco1)c1ccc(Cn2c(=O)c3ccccc3n(Cc3ccc(Cl)cc3)c2=O)cc1	1	69	23*	nt	70	-0.78
CCCCn1c(SCC(=O)N2CCCCC2)nc2cc(S(N)(=O)=O)ccc21	8	97	95	8	92	0.57
Cn1c(-c2ccc3ccccc3n2)nc2cnccc21	8	87	74	8	29*	-0.62
O=C(Nc1ccccc1)Nc1cc(Cl)cc(Cl)c1	-37	54	1.8*	nt	28*	-2.4
N#CC1(c2ccccc2)CCCN1C(=O)c1ccc(Br)cc1 (centres undefined)	1	106	95	nt	105	0.9
Cc1ccc(/C=C/C(O)=C2/C(=O)N(C)C3(C)CC2c2ccccc2O3)cc1 (centres undefined)	4	nt	nt	nt	nt	-0.61
CCC(c1nnnn1CCOC)N(Cc1ccc(C)cc1)Cc1cc2cc(OC)ccc2[nH]c1=O (centres undefined)	nt	91	86	-7	85	0.33
Cc1cccnc1Nc1nc(-c2ccccn2)cs1	-4	3.2*	0.4*	nt	16*	-0.94
CCCCNC(=S)N/N=C1\C(=O)c2cccc3cccc1c23	-17	nt	nt	nt	nt	-0.08
c1ccc(CN2CCN(c3nc(-c4ccccc4)nc(-n4ccnc4)n3)CC2)cc1	-44	84	80	-1	65	-0.62
O=C1c2cccc3c(N4CCCCC4)ccc(c23)C(=O)N1CCO	-2	nt	nt	nt	nt	-0.77
c1cncc(-c2nc(NCc3ccco3)c3ccccc3n2)c1	-1	90	59	-4	94	-0.08
